Data on nine molecules can be found in ChEMBL document CHEMBL4425126 (J Med Chem, 2016).

The source made the active and inactive calls. The calls are words filed in the database; no cut-off is given here.

The test system of data set [1] is SW480. The experiment in a line: Induction of morphological changes in human SW480 cells assessed as induction of massive cell flattening at 2.5 uM incubated for 48 hrs by phase contrast microscopy. It counts as functional, cell-based.
Data set [2] relates to SW480. The experiment in a line: Induction of morphological changes in human SW480 cells assessed as induction of vesicular blebbing in cytosol at 2.5 uM incubated for 48 hrs by phase contrast microscopy. It counts as functional, cell-based.
The subject of data set [3] is HL-60. The experiment in a line: Induction of intracellular ROS generation in human HL60 cells at 1 and 5 uM in presence of CuCl2 incubated for 30 mins by DCF-DA staining based fluorescence assay. The class given is functional, cell-based. The method, boiled down:
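HL-60 cells (5 × 10^5 per sample, phenol-free Hanks balanced salt solution) were loaded with DCF-DA for 30 min. CuCl2 was added 15 min before the thiosemicarbazone, at a ligand:Cu ratio of 1:1 or 1:2. Drug exposure lasted a further 30 min, and mean fluorescence was read by flow cytometry. H2O2 (200 μM) served as control. Data are mean ± SD of three experiments.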

The subject of data set [4] is SW480 (Homo sapiens). The experiment in a line: Cytotoxicity against human SW480 cells pre-incubated with CuCl2 for 60 mins followed by compound addition for 72 hrs by MTT assay.
The nature of data set [5]: physchem. The conditions noted are these: n-octanol/water, pH 7.4.
Data set [6] deals with SW480. The experiment in a line: Induction of morphological changes in human SW480 cells assessed as induction of vacuoles at 2.5 uM incubated for 24 hrs by phase contrast microscopy. It counts as functional, cell-based. The procedure, abridged:
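SW480 cells (MEM + 10% FCS) were treated for 24 h and then photographed at 400× magnification with an sCMOS camera on a fluorescence microscope to visualise cytoplasmic vacuoles.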

Regarding `CNC(=S)N/N=C/c1ncccc1N(C)C`, the result in data set [1] was inactive. Besides, the outcome in data set [2], in data set [3] and in data set [4] was Active.

With `CN(C)C(=S)N/N=C/c1ncccc1N`, the result in data set [3] was Active. Besides, in data set [5], the logD amounted to 1.3.

Turning to `CN(C)c1cccnc1/C=N/NC(N)=S`, the result in data set [4] was Active.

`NC(=S)N/N=C/c1ncccc1N`: the result in data set [1] and in data set [3] was Active. The result in data set [4] was inactive.

Turning to `CNC(=S)N/N=C/c1ncccc1N`, the result in data set [1] was Active.

For the molecule `CN(C)C(=S)N/N=C/c1ncccc1N(C)C`, the result in data set [2], in data set [6] and in data set [3] was Active.

Turning to `CNc1cccnc1/C=N/NC(=S)N(C)C`, in data set [1], the result was inactive. For the same molecule, the outcome in data set [4] was Active.

Consider `CN(C)C(=S)NN=C(c1ccccn1)c1ccccn1`, for which, in data set [4], the outcome was Active.

As to `CNc1cccnc1/C=N/N=C(/N)S`, the result in data set [1] was Active.
